Screens: PubChem, several laboratories
These entries were drawn from the full list.
CYP2C9 act: increases human cytochrome P450 2C9 activity; P11712; recombinant CYP2C9, luciferin-H conversion, luminescence; hits give high values; factor 1 = untreated enzyme, 0 = blocked; 96,000 compounds, 1.4% hits; activation factor at 5 µM; AID 1024;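 active means activation factor of 2 or more for CYP2C9 at a 5 µM dose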;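 further: 0 = sulfaphenazole-blocked wells and 1 = vehicle-only wells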
Rev-RRE block: HIV Rev-RRE protein-RNA interaction inhibition; 97,000 compounds, 0.79% hits; inhibition, % at 8 µM; Rev peptide-RRE RNA binding, FRET;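 active means inhibition above the screen-wide mean plus 3 SD, cut at about 35% in these data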;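 further: 0% = median DMSO wells and 100% = median Neomycin B control wells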
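Material: labelled RRE RNA duplex and labelled Rev peptide / Buffer or medium: HEPES pH 7.5 salt buffer with EDTA / Compound dosing: single point, 8 µM final nominal compound concentration / Benchmarks: DMSO low control, neomycin B high control / Timing: 5 min preincubation and 15 min binding, 25 °C / Technique: FRET fluorescence readout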
CYP2C19 inh: human CYP2C19 inhibition; 96,000 compounds, 21% hits; inhibition, % at 5 µM; P33261; CYP2C19 Supersomes, luciferin-H EGE luminescence, 30 min; AID 778;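 active means CYP2C19 inhibition above a set limit at 5 µM in the primary screen, cut at about 50% in these data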;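 further: plate controls were negative control wells for no effect and 2.5 mM tranylcypromine positive control for full effect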
Cav32 inh: inhibitors of human Cav3.2 T-type calcium channel; Cav3.2-expressing cells, Fluo-4 calcium fluorescence FDSS; hits give low values; AID 449739; B-score at 10 µM; 100,000 compounds, 4% hits;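 active means single-dose well whose peak fluorescence ratio is a statistical outlier from its plate by either plate-standardised score or position-corrected B-score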
CYP2C9 inhib: blocks human cytochrome P450 2C9; inhibition, % at 5 µM; CYP2C9 Supersomes, luciferin-H conversion, luminescence; 96,000 compounds, 20% hits; P11712; AID 777;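 active means blocking of liver enzyme CYP2C9 beyond about 50% at 5 µM, limit read from the data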
CYP2C19 activ: increases human CYP2C19 enzyme activity. activation factor at 5 µM. AID 1025. recombinant CYP2C19, luciferin-H EGE luminescence; hits give high values; 0 = fully inhibited enzyme, 1 = untreated enzyme. 96,000 tested, under 10 active. P33261;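 active means activation factor of at least 2 at 5 µM in the primary screen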;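 further: 0 = wells with 2.5 mM tranylcypromine and 1 = vehicle-only wells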
The depositor's hits bear a star; x = no result shown.

SMILES | CYP2C9 act | Rev-RRE block | CYP2C19 inh | Cav32 inh | CYP2C9 inhib | CYP2C19 activ
COc1ccc(OCCSc2ncccn2)cc1 | 0.6 | 5.0 | 87.4* | -1.22 | 37.3 | 0.1
O=C(OCn1cncn1)c1ccc(Cl)cc1Cl | 0.6 | 3.8 | 49.5 | -0.243 | 38.0 | 0.5
CCCCCCOc1ccc(-c2ccc(C#N)cn2)cc1 | 0.6 | 16.0 | 33.3 | -0.173 | 38.7 | 0.7
CCOc1ccccc1NC(=O)C1CC(=O)n2ncnc2N1 (stereo unspecified) | 1.1 | 9.5 | -1.8 | -0.919 | -9.4 | 1
COc1ccc(-c2n[nH]c(C)c2-c2ccc(Cl)cc2)c(O)c1 | 0.5 | 13.1 | 63.3* | -1.37 | 47.5 | 0.4
Cc1cc2cc(C(c3nnnn3Cc3ccco3)N3CCc4ccccc4C3)c(=O)[nH]c2cc1C (stereo unspecified) | 0.9 | 35.6 | 4.4 | 0.339 | 7.6 | 1
NS(=O)(=O)c1cc(C(=O)N2CCc3ccccc32)c(Cl)cc1Cl | 0.7 | 0.6 | 4.0 | 0.821 | 32.2 | 1
Cc1ccnc(SCC(=O)Nc2c(C)n(C)n(-c3ccccc3)c2=O)n1 | 1.2 | 2.2 | -16.5 | 0.68 | -20.6 | 1.2
